Data as given in PMC3968794 (Bioorganic & medicinal chemistry, 2013).
Read-outs that look alike come from different tables or passages of the source.

Experiments:
[1] = system: SK-OV-3, NCI-H460 and DU-145 human cancer cell lines; assay: SRB cytotoxicity assay, three human cancer cell lines stated together; type: cell-based
Outline: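 Sulforhodamine B growth-inhibition assay (NCI standard method). Cells were grown in RPMI1640 with 5% fetal bovine serum and 1% gentamicin, then plated and incubated 24 h. Serial dilutions of test compound were added, with 48 h exposure. Cells were fixed with trichloroacetic acid, stained with SRB, and read by optical density. GI50 (concentration halving net protein increase) was calculated from OD data.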

tubulin [2] = assay: Inhibition of tubulin assembly; type: biochemical; details: read-out: Inhibition of tubulin polymerization IC50; cell-free assay, tubulin purified from calf brain
Outline: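 Calf-brain tubulin; test compound mixtures held on ice 15 min, then GTP added from a 2.5 mM stock. Samples equilibrated at 0 °C for 8 min in the spectrophotometer, then read at 350 nm every 30 s for 3800 s. Temperature program: 0 °C for 100 s, 38 °C for 120 s, 31 °C until 2600 s, then 0 °C to the end.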

tubulin [3] = details: read-out: Inhibition of tubulin polymerization IC50; cell-free assay; ref [61]; cited from earlier work

| Structure (SMILES) | IC50 (tubulin [2]) [µM] | other results |
| --- | --- | --- |
| COc1ccc2c(c1NC(=O)[C@@H](N)CO)CCCC=C2c1cc(OC)c(OC)c(OC)c1.Cl [Compound 48, 1-(L-ser)amido-5-(3′,4′,5′-trimethoxyphenyl)-2-methoxy-benzocyclohept-5-ene hydrochloride] |  | Cytotoxicity (in words) ([1]; three human cancer cell lines): inactive in terms of cytotoxicity |
| COc1cc2c(c(OC)c1O)CCCC=C2c1cc(OC)c(OC)c(OC)c1 [Compound 38, 1,3-Dimethoxy-2-hydroxy-5-(3′,4′,5′-trimethoxyphenyl)-benzocyclohept-5-ene] | > 40 |  |
| COc1cc(C2=CCCCc3c2ccc(OC)c3OP(=O)(O)O)cc(OC)c1OC [Compound 44, Disodium 2-Methoxy-5-(3′,4′,5′-trimethoxyphenyl)-benzocyclohept-5-ene-1-phosphate] | > 40 |  |
| COc1cc(C2=CCCCc3ccccc32)cc(OC)c1OC [Compound 41, 5-(3,4,5-trimethoxyphenyl)-benzocyclohept-5-ene] | > 40 |  |
| COc1cc(C2=CCCCc3c2cc(OC)c(OC)c3O)cc(OC)c1OC [Compound 43, 1-Hydroxy-2,3-dimethoxy-5-(3′,4′,5′-trimethoxyphenyl)-benzocyclohept-5-ene] | > 40 |  |
| COc1ccc(/C=C\c2cc(OC)c(OC)c(OC)c2)cc1OP(=O)(O)O [CA4P, combretastatin A-4P] |  | IC50 (tubulin [3]): > 40 µM |
| COc1ccc(C2=CCCCc3c2ccc(OC)c3OC)cc1OC [Compound 35, 1,2-Dimethoxy-5-(3,4-dimethoxyphenyl)-benzocyclohept-5-ene] | > 40 |  |
| COc1ccc2c(c1O)CCCC=C2c1cc(OC)c(OC)c(OC)c1 [Compound 39, 1-Hydroxy-2-methoxy-5-(3′,4′,5′-trimethoxyphenyl)-benzocyclohept-5-ene] |  | GI50 ([1]; Homo sapiens, read-out: GI50 (cytotoxicity)): < 0.0001 µM |
